Measurements published in ChEMBL document CHEMBL2086322, “"True" antiandrogens-selective non-ligand-binding pocket disruptors of androgen receptor-coactivator interactions: novel tools for prostate cancer” (J Med Chem, 2012).
Active and inactive are the calls of the source. No cut-off for these calls is given here.

Key:
[1] = target: T1, Progesterone receptor (Homo sapiens) (UniProt P06401); assay: Antagonist activity at PR assessed as inhibition of progesterone-induced fluorescent labelled SRC1-4 recruitment at 100 uM after 2 to 4 hrs by TR-FRET assay; assay type: functional
T1 sequence (whole entry): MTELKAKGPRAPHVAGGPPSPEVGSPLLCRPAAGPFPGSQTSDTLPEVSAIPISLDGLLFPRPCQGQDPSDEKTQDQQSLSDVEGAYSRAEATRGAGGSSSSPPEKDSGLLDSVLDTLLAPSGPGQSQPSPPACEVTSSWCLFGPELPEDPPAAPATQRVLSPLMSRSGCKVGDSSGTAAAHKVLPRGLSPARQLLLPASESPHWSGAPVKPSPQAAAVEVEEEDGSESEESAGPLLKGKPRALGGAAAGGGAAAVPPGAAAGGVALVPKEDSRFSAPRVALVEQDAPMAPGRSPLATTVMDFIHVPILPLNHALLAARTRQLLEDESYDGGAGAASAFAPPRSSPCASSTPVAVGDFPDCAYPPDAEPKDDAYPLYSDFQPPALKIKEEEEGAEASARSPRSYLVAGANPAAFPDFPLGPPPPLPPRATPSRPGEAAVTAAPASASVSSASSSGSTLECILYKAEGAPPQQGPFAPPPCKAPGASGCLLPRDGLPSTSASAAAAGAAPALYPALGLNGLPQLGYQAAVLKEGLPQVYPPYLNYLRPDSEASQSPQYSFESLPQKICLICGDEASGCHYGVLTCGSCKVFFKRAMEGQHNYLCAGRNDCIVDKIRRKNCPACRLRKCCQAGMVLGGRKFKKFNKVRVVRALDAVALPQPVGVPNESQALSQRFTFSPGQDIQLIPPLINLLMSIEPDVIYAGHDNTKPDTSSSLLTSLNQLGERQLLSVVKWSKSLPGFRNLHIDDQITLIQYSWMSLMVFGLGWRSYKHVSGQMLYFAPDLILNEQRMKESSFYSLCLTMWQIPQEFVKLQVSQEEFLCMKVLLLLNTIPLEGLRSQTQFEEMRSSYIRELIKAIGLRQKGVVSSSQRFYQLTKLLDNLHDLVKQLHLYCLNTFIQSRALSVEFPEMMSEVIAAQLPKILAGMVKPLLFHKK
Method in brief: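 TR-FRET coactivator recruitment with PR ligand-binding domain, fluorescent SRC1-4 peptide and Tb anti-GST antibody, with progesterone at its EC80. Compounds were tested from 100 to 1 μM at 1% DMSO final in coregulator buffer with 5 mM DTT. […] Two independent experiments, each in triplicate; IC50 from variable-slope fit.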

PC-3 = assay: Cytotoxicity against androgen independent human PC3 cells assessed as cell viability at 50 uM after 24 hrs by alamar blue assay; assay type: functional; conditions: for viability at 50 µM: PC-3, 24 h, read-out: Activity
[2] = target: T2, Androgen receptor (Homo sapiens) (UniProt P10275); assay: Displacement of fluormone from AR LBD after 4 hrs by fluorescence polarization assay; conditions: concentration not given here
T2 sequence (whole entry): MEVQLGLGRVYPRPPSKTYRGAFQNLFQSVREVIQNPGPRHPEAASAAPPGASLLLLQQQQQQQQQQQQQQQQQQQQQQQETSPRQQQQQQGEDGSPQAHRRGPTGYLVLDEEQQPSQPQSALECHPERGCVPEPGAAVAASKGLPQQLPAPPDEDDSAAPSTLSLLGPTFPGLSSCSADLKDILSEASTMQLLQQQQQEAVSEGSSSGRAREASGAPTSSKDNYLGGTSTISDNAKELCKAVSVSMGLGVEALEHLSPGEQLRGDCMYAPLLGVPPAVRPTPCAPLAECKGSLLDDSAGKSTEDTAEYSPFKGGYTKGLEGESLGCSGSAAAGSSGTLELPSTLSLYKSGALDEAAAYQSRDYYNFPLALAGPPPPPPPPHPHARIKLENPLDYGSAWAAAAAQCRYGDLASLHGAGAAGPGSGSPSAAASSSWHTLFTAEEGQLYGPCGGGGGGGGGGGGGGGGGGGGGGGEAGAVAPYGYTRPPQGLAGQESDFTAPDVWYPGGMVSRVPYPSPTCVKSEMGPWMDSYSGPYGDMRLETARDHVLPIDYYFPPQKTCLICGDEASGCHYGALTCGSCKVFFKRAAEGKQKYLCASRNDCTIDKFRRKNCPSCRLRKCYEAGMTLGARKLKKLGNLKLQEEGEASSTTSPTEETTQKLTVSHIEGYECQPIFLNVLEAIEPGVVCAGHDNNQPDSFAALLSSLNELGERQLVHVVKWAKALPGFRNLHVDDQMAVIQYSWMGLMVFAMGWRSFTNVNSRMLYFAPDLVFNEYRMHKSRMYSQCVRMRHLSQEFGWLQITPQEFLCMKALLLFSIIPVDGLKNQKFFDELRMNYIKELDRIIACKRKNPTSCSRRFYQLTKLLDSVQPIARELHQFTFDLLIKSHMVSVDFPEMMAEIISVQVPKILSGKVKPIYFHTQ

[3] = Cytotoxicity against human PWR-1E cells assessed as cell viability at 50 uM after 24 hrs by alamar blue assay; assay type: cell-based; conditions: read-out: Activity
LNCaP [4] = assay: Cytotoxicity against androgen dependent human LNCAP cells assessed as cell viability at 50 uM after 24 hrs by alamar blue assay; assay type: functional; conditions: read-out: Activity
LNCaP [5] = assay: Antiproliferative activity against androgen dependent human LNCAP cells assessed as reduction of DHT-induced cell count after 5 days by alamar blue assay; assay type: functional, cell-based
Method in brief: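 LNCaP cells deprived of steroids for 48 h in phenol red-free RPMI with 10% charcoal-stripped FBS, then seeded at 2 × 10^4 cells/mL. Treated 5 days with compound (10 and 20 μM) with or without 0.1 nM DHT, 0.1% DMSO final. Medium and treatments renewed every second day after PBS washes. Growth read by AlamarBlue; two experiments, n = 6.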

[6] = target: T2, Androgen receptor (Homo sapiens); assay: Partial agonist activity at androgen receptor in human LNCAP cells assessed effect on CPA-induced PSA expression after 2 hrs by ELISA; assay type: functional, cell-based
[7] = target: T2, Androgen receptor (Homo sapiens); assay: Antagonist activity at androgen receptor in androgen dependent human LNCAP cells assessed reduction of CPA-induced PSA expression at 10 uM after 2 hrs by ELISA; assay type: functional, cell-based
CWR22R [8] = assay: Antiproliferative activity against human 22Rv1 cells assessed reduction of CPA-induced PSA expression after 2 hrs by ELISA; assay type: functional, cell-based
[9] = target: T2, Androgen receptor (Homo sapiens); assay: Antagonist activity at androgen receptor in androgen dependent human LNCAP cells assessed reduction of DHT-induced PSA expression after 2 hrs by ELISA; assay type: functional, cell-based
[10] = target: T2, Androgen receptor (Homo sapiens); assay: Agonist activity at androgen receptor in human LNCAP cells assessed effect on CPA-induced PSA expression after 2 hrs by ELISA; assay type: functional, cell-based
[11] = target: T2, Androgen receptor (Homo sapiens); assay: Antagonist activity at androgen receptor in androgen dependent human LNCAP cells assessed reduction of CPA-induced PSA expression after 2 hrs by ELISA; assay type: functional, cell-based
CWR22R [12] = assay: Antiproliferative activity against human 22Rv1 cells assessed effect on DHT-induced PSA expression after 2 hrs by ELISA; assay type: functional, cell-based

inhibition [1] [%] | inhibition [2] [%] | Activity [6] | Activity [7] | Activity [9] | Activity [10] | Activity [11] | SMILES | viability at 50 µM (PC-3) [%] | viability at 24 h, 50 µM [3] [%] | viability at 50 µM (LNCaP [4]) [%] | Activity (PC-3) | Activity (LNCaP [5]) | Activity (CWR22R [8]) | Activity (CWR22R [12])
50 | 0 |  |  |  |  |  | O=C(N/N=C/c1cc(Br)ccc1O)c1cc2ccccc2cc1O | 50 | 50 | 50 |  |  |  | 
 |  |  |  |  |  |  | CC(=O)O[C@]1(C(C)=O)CC[C@H]2[C@@H]3C=C(Cl)C4=CC(=O)[C@@H]5C[C@@H]5[C@]4(C)[C@H]3CC[C@@]21C |  |  |  | Active |  |  | 
30 | 0 | Active | Active | Dose-dependent effect | Active | Dose-dependent effect | COc1cc(/C=N/NC(=O)c2cc3c(ccc4ccccc43)o2)cc(OC)c1O | 80 | 80 | 80 |  | Dose-dependent effect | Active | inactive
